PMC4721638 (Integrative biology : quantitative biosciences from nano to …, 2015)
[ ]: non-standard residue; d: D form. Ahx = NCCCCCC(=O)O

B1: Recombinant protein RHAMM-CT (aa. 706–767) (domain or fragment)
chain: RDSYAQLLGHQNLKQKIKHVVKLKDENSQLKSEVSKLRSQLVKRKQNELRLQGELDKLQI

Key:
[1] = molecular target: T1, RHAMM:HA interaction, immobilized recombinant RHAMM (Mus musculus, UniProt Q00547); assay: Competitive ELISA, fluorescein-labelled peptides vs HA; type: binding; conditions: summary of the competitive ELISA results
T1 sequence (Q00547 with tags, fused parts or gaps): B1 chain

[2] = system: PC3MLN4 cells; assay: Cell adhesion on invasion assay substrates; type: cell-based, human; conditions: PC3MLN4 on the invasion assay substrates (not shown)
[3] = system: PC3MLN4 cells; assay: Anchorage independent growth; type: cell-based, human
[4] = system: PC3MLN4 cells; assay: Cell invasion assay; type: cell-based, human; conditions: 10 µg/mL, 48 hrs, compared to scrambled peptide control
Procedure, shortened: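 Gelatin invadopodia assay: PC3MLN4 cells are plated at 50% confluency on Cy3-gelatin-coated chamber slides in growth medium with test peptide or scrambled control peptide (10 µg/mL each). After 48 h, cells are fixed, stained with FITC-phalloidin and DAPI, and imaged by confocal microscopy to assess degradation of the fluorescent matrix.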

[5] = molecular target: T2, peptide 2b (VEGEGEEEGEEY); assay: SPR
T2 peptide: Ac-C[Ahx]VEGEGEEEGEEY-NH2

[6] = molecular target: T3, peptide 10b (EEDFGEEAEEEA); assay: SPR
T3 peptide: Ac-C[Ahx]EEDFGEEAEEEA-NH2

[7] = molecular target: T4, peptide 14b (FTEAESNMNDLV); assay: SPR
T4 peptide: Ac-C[Ahx]FTEAESNMNDLV-NH2

Row | Molecule | Overall efficiency at competing with HA for binding to RHAMM [1] | Inhibition of cell adhesion [2] | Effect on anchorage independent proliferation [3] | Inhibition of the ability to degrade collagen [4] [%] | Kd [5] [nM] | Kd [6] [nM] | Kd [7] [nM]
1 | EAFEDEEEEIDG [12a] | most efficient at competing with HA |  |  |  |  |  | 
2 | FTEAESNMNDLV [14a] | most efficient at competing with HA | no observed inhibition | marginal effects | 80 |  |  | 
3 | B1 |  |  |  |  | 24 | 32 | 30
